Measurements from ChEMBL document CHEMBL1138513, “Glucose promoiety enables glucose transporter mediated brain uptake of ketoprofen and indomethacin prodrugs in rats” (J Med Chem, 2009).

What was measured:
[1] = Chemical stability in aqueous phosphate buffer at pH 7.4 assessed as half life by HPLC; format: physicochemical
Outline: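 Prodrug dissolved in preheated 0.16 M phosphate buffer, pH 7.4, ionic strength 0.5, held at 37 °C in a water bath. Samples taken at intervals and remaining prodrug measured by HPLC. Pseudo-first-order t1/2 taken from the slope of log remaining prodrug versus time; mean ± sd, n = 2.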

[2] = target: T1, Solute carrier family 2, facilitated glucose transporter member 1 (Rattus norvegicus) (UniProt P11167); test: (§1) Inhibition of GluT1-mediated [14C]D-glucose uptake in Wistar rat brain by perfusion technique
T1 sequence (whole entry): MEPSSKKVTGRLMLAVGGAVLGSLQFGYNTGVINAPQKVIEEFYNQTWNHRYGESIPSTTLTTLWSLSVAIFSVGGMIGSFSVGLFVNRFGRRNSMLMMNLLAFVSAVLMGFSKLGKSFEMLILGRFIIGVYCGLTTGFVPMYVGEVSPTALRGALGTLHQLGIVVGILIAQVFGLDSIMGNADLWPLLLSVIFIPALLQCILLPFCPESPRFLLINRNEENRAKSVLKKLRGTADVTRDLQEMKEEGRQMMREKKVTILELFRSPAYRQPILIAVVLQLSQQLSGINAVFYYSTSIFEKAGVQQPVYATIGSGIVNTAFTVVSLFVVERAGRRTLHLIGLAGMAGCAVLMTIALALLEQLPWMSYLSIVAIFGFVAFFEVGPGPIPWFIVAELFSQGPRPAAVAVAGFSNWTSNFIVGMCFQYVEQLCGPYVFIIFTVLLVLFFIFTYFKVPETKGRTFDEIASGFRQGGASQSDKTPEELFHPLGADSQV
Outline: (§2)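 Rat brain PA product of 0.2 µCi/mL [14C]D-glucose measured by in situ perfusion with prodrug co-perfused at concentrations from 0.1 to 1000 µM or 0.01 to 80 µM. IC50 obtained by nonlinear regression; mean ± sd, n = 2.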

[3] = target: T2, Solute carrier family 2, facilitated glucose transporter member 1 (Rattus norvegicus, UniProt P11167); test: as §1; outline: as §2
T2 sequence (P11167 whole entry): T1 sequence (whole entry)

[4] = test system: Brain; test: Drug uptake in Wistar rat brain at 3500 uM by perfusion technique; format: ADME, tissue-based; settings: in vivo
Outline: (§3)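 In situ brain perfusion via the right common carotid artery in adult male Wistar rats (200-230 g) under ketamine/xylazine ip. Prodrug in perfusion medium with 1% DMSO, pH 7.4, perfused 60 s at 37 °C, then washed with cold (5 °C) prodrug-free medium for 30 s. Brain hemisphere analysed by HPLC; uptake in pmol/mg/min, mean ± sd, n = 3.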

[5] = test system: Brain; test: Drug uptake in Wistar rat brain at 150 uM by perfusion technique […]; format: ADME, tissue-based; settings: in vivo
Outline: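 Carrier-mediated uptake blocked nonspecifically by cold in male Wistar rats. Capillaries first washed 30 s with 5 °C prodrug-free medium, then perfused 60 s with 5 °C prodrug solution at 150 µM, then washed again with cold medium. Brain prodrug measured by HPLC; mean ± sd, n = 3.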

[6] = test system: Brain; test: Drug uptake in Wistar rat brain at 15000 uM by perfusion technique; format: ADME, tissue-based; settings: in vivo; outline: as §3
[7] = target: T1, Solute carrier family 2, facilitated glucose transporter member 1 (Rattus norvegicus); test: Inhibition of GluT1-mediated [14C]D-glucose uptake in Wistar rat brain at 80 uM after 30 seconds perfusion measured after drug washout from brain capillary 30 seconds before [14C]D-glucose challenge
Outline: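 Reversibility test in male Wistar rats. Brain perfused first with prodrug at 80 µM for 30 s, then with prodrug-free medium for 30 s to wash the capillaries, then with 0.2 µCi/mL [14C]D-glucose for 30 s. PA product of [14C]D-glucose then determined.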

[8] = test system: Brain; test: Drug uptake in Wistar rat brain at 150 uM by perfusion technique; format: ADME, tissue-based; settings: in vivo; outline: as §3
[9] = (§4) Metabolic stability in rat brain homogenate assessed as half life by HPLC; format: ADME, tissue-based
Outline: (§5)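 Prodrug incubated at 37 °C in rat brain homogenate diluted to 20% (v/v), or in liver homogenate diluted to 50% (v/v), in isotonic 0.16 M phosphate buffer, pH 7.4. Aliquots quenched with acetonitrile and centrifuged; remaining prodrug and released parent drug measured by HPLC. Pseudo-first-order t1/2 reported; mean ± sd, n = 3.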

[10] = target: T1, Solute carrier family 2, facilitated glucose transporter member 1 (Rattus norvegicus); test: Inhibition of GluT1-mediated [14C]D-glucose uptake in Wistar rat brain at 80 uM by perfusion technique
[11] = test system: Brain; test: Drug uptake in Wistar rat brain at 450 uM by perfusion technique; format: ADME, tissue-based; settings: in vivo; outline: as §3
[12] = Metabolic stability in rat liver homogenate assessed as half life by HPLC; format: ADME, tissue-based; outline: as §5
[13] = test system: Brain; test: Drug uptake in Wistar rat brain at 1000 uM by perfusion technique; format: ADME, tissue-based; settings: in vivo; outline: as §3
[14] = test system: Brain; test: Drug uptake in Wistar rat brain at 150 uM by perfusion technique in presence of D-glucose; format: ADME, tissue-based; settings: in vivo
Outline: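 Male Wistar rats, in situ carotid brain perfusion. Prodrug at 150 µM given for 60 s at 37 °C in perfusion medium (1% DMSO, pH 7.4) with 50 mM D-glucose added, followed by a 30 s cold prodrug-free wash. Brain prodrug measured by HPLC; uptake in pmol/mg/min, mean ± sd, n = 3.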

[15] = test system: Brain; test: as §4; format: ADME, tissue-based; outline: as §5
[16] = target: T1, Solute carrier family 2, facilitated glucose transporter member 1 (Rattus norvegicus); test: Inhibition of GluT1-mediated [14C]D-glucose uptake in Wistar rat brain at 20 mM by perfusion technique

SMILES	half-life [1]	Activity [2]	IC50 [3]	Drug uptake [5]	PA [7]	Drug uptake [8]	inhibition [10]	Drug uptake [14]	Activity [15]	also measured
CC(C(=O)OC[C@H]1O[C@@H](O)[C@H](O)[C@@H](O)[C@@H]1O)c1cccc(C(=O)c2ccccc2)c1 (some centres not stated)	88.5 h	Dose-dependent effect	32.9 µM	0.515 pmol/mg/min	0.0033 mL/s/g	1.33 pmol/mg/min	75.5%	0.513 pmol/mg/min	–	Drug uptake [4]: 20.77 pmol/mg/min; Drug uptake [6]: 93.21 pmol/mg/min; half-life [9]: 0.725 h; Drug uptake [11]: 3.55 pmol/mg/min; half-life [12]: 8.6 min; Drug uptake [13]: 7.78 pmol/mg/min
COc1ccc2c(c1)c(CC(=O)OCC(=O)OC[C@H]1O[C@@H](O)[C@H](O)[C@@H](O)[C@@H]1O)c(C)n2C(=O)c1ccc(Cl)cc1	3 h	–	–	–	–	–	–	–	Unstable	–
OC[C@H]1OC(O)[C@H](O)[C@@H](O)[C@@H]1O (some centres not stated)	–	–	–	–	–	–	–	–	–	inhibition [16]: 73.8%

Continued, in another order:

half-life [1]	Activity [2]	IC50 [3]	Drug uptake [5]	PA [7]	Drug uptake [8]	inhibition [10]	Drug uptake [14]	Activity [15]	SMILES	also measured
40.5 h	Dose-dependent effect	0.71 µM	0.599 pmol/mg/min	0.0032 mL/s/g	1.993 pmol/mg/min	96.7%	1.806 pmol/mg/min	–	COc1ccc2c(c1)c(CC(=O)OC[C@H]1O[C@@H](O)[C@H](O)[C@@H](O)[C@@H]1O)c(C)n2C(=O)c1ccc(Cl)cc1	–
9.5 h	–	–	–	–	–	–	–	Unstable	COc1ccc2c(c1)c(CC(=O)OC(C)C(=O)OC[C@H]1O[C@@H](O)[C@H](O)[C@@H](O)[C@@H]1O)c(C)n2C(=O)c1ccc(Cl)cc1 (some centres not stated)	–
